Test results from ChEMBL document CHEMBL4152256, “Structure-activity relationship of new antimalarial 1-aryl-3-susbtituted propanol derivatives: Synthesis, preliminary toxicity profiling, parasite life cycle stage studies, target exploration, and targeted delivery” (Eur J Med Chem, 2018).

Columns and labels:
[1] = Genotoxicity in Salmonella typhimurium TA1535 harboring pSK1002 assessed as survival at 0.008 mg/ml in absence of Sprague-Dawley rat liver S9 fraction after by SOS/umu assay relative to control; assay type: toxicity, organism-based; conditions: salmonella enterica subsp. enterica serovar typhimurium, read-out: Survival
[2] = Genotoxicity in Salmonella typhimurium TA1535 harboring pSK1002 assessed as survival at 0.004 mg/ml in absence of Sprague-Dawley rat liver S9 fraction after by SOS/umu assay relative to control; assay type: toxicity, organism-based; conditions: salmonella enterica subsp. enterica serovar typhimurium, read-out: Survival
[3] = Genotoxicity in Salmonella typhimurium TA1535 harboring pSK1002 assessed as survival at 0.125 mg/ml in absence of Sprague-Dawley rat liver S9 fraction after by SOS/umu assay relative to control; assay type: toxicity, organism-based; conditions: salmonella enterica subsp. enterica serovar typhimurium, read-out: Survival
[4] = Genotoxicity in Salmonella typhimurium TA1535 harboring pSK1002 assessed as survival at 0.125 mg/ml in presence of Sprague-Dawley rat liver S9 fraction after by SOS/umu assay relative to control; assay type: toxicity, organism-based; conditions: salmonella enterica subsp. enterica serovar typhimurium, read-out: Survival
[5] = Genotoxicity in Salmonella typhimurium TA1535 harboring pSK1002 assessed as survival at 0.063 mg/ml in absence of Sprague-Dawley rat liver S9 fraction after by SOS/umu assay relative to control; assay type: toxicity, organism-based; conditions: salmonella enterica subsp. enterica serovar typhimurium, read-out: Survival
[6] = Genotoxicity in Salmonella typhimurium TA1535 harboring pSK1002 assessed as survival at 0.031 mg/ml in absence of Sprague-Dawley rat liver S9 fraction after by SOS/umu assay relative to control; assay type: toxicity, organism-based; conditions: salmonella enterica subsp. enterica serovar typhimurium, read-out: Survival
[7] = Genotoxicity in Salmonella typhimurium TA1535 harboring pSK1002 assessed as umu gene induction at 0.004 mg/ml in absence of Sprague-Dawley rat liver S9 fraction after by SOS/umu assay relative to control; assay type: toxicity, organism-based; conditions: salmonella enterica subsp. enterica serovar typhimurium, read-out: FC
[8] = Genotoxicity in Salmonella typhimurium TA1535 harboring pSK1002 assessed as survival at 0.008 mg/ml in presence of Sprague-Dawley rat liver S9 fraction after by SOS/umu assay relative to control; assay type: toxicity, organism-based; conditions: salmonella enterica subsp. enterica serovar typhimurium, read-out: Survival
[9] = Genotoxicity in Salmonella typhimurium TA1535 harboring pSK1002 assessed as survival at 0.031 mg/ml in presence of Sprague-Dawley rat liver S9 fraction after by SOS/umu assay relative to control; assay type: toxicity, organism-based; conditions: salmonella enterica subsp. enterica serovar typhimurium, read-out: Survival
[10] = Genotoxicity in Salmonella typhimurium TA1535 harboring pSK1002 assessed as umu gene induction at 0.004 mg/ml in presence of Sprague-Dawley rat liver S9 fraction after by SOS/umu assay relative to control; assay type: toxicity, organism-based; conditions: salmonella enterica subsp. enterica serovar typhimurium, read-out: FC
[11] = Genotoxicity in Salmonella typhimurium TA1535 harboring pSK1002 assessed as umu gene induction at 0.016 mg/ml in presence of Sprague-Dawley rat liver S9 fraction after by SOS/umu assay relative to control; assay type: toxicity, organism-based; conditions: salmonella enterica subsp. enterica serovar typhimurium, read-out: FC
[12] = Genotoxicity in Salmonella typhimurium TA1535 harboring pSK1002 assessed as survival at 0.001 mg/ml in presence of Sprague-Dawley rat liver S9 fraction after by SOS/umu assay relative to control; assay type: toxicity, organism-based; conditions: salmonella enterica subsp. enterica serovar typhimurium, read-out: Survival
[13] = Genotoxicity in Salmonella typhimurium TA1535 harboring pSK1002 assessed as umu gene induction at 0.063 mg/ml in absence of Sprague-Dawley rat liver S9 fraction after by SOS/umu assay relative to control; assay type: toxicity, organism-based; conditions: salmonella enterica subsp. enterica serovar typhimurium, read-out: FC
[14] = Genotoxicity in Salmonella typhimurium TA1535 harboring pSK1002 assessed as umu gene induction at 0.008 mg/ml in absence of Sprague-Dawley rat liver S9 fraction after by SOS/umu assay relative to control; assay type: toxicity, organism-based; conditions: salmonella enterica subsp. enterica serovar typhimurium, read-out: FC
[15] = Genotoxicity in Salmonella typhimurium TA1535 harboring pSK1002 assessed as survival at 0.016 mg/ml in presence of Sprague-Dawley rat liver S9 fraction after by SOS/umu assay relative to control; assay type: toxicity, organism-based; conditions: salmonella enterica subsp. enterica serovar typhimurium, read-out: Survival
[16] = Genotoxicity in Salmonella typhimurium TA1535 harboring pSK1002 assessed as umu gene induction at 0.031 mg/ml in presence of Sprague-Dawley rat liver S9 fraction after by SOS/umu assay relative to control; assay type: toxicity, organism-based; conditions: salmonella enterica subsp. enterica serovar typhimurium, read-out: FC
[17] = Genotoxicity in Salmonella typhimurium TA1535 harboring pSK1002 assessed as umu gene induction at 0.016 mg/ml in absence of Sprague-Dawley rat liver S9 fraction after by SOS/umu assay relative to control; assay type: toxicity, organism-based; conditions: salmonella enterica subsp. enterica serovar typhimurium, read-out: FC
[18] = Genotoxicity in Salmonella typhimurium TA1535 harboring pSK1002 assessed as survival at 0.016 mg/ml in absence of Sprague-Dawley rat liver S9 fraction after by SOS/umu assay relative to control; assay type: toxicity, organism-based; conditions: salmonella enterica subsp. enterica serovar typhimurium, read-out: Survival
[19] = Genotoxicity in Salmonella typhimurium TA1535 harboring pSK1002 assessed as survival at 0.063 mg/ml in presence of Sprague-Dawley rat liver S9 fraction after by SOS/umu assay relative to control; assay type: toxicity, organism-based; conditions: salmonella enterica subsp. enterica serovar typhimurium, read-out: Survival
[20] = Genotoxicity in Salmonella typhimurium TA1535 harboring pSK1002 assessed as umu gene induction at 0.031 mg/ml in absence of Sprague-Dawley rat liver S9 fraction after by SOS/umu assay relative to control; assay type: toxicity, organism-based; conditions: salmonella enterica subsp. enterica serovar typhimurium, read-out: FC
[21] = Cytotoxicity against human HepG2A16 cells by MTT assay; assay type: cell-based
Summary of the method: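 MTT viability assay on HepG2-A16 cells, giving CC50 values.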

[22] = Genotoxicity in Salmonella typhimurium TA1535 harboring pSK1002 assessed as umu gene induction at 0.125 mg/ml in presence of Sprague-Dawley rat liver S9 fraction after by SOS/umu assay relative to control; assay type: toxicity, organism-based; conditions: salmonella enterica subsp. enterica serovar typhimurium, read-out: FC
[23] = Genotoxicity in Salmonella typhimurium TA1535 harboring pSK1002 assessed as umu gene induction at 0.063 mg/ml in presence of Sprague-Dawley rat liver S9 fraction after by SOS/umu assay relative to control; assay type: toxicity, organism-based; conditions: salmonella enterica subsp. enterica serovar typhimurium, read-out: FC
[24] = Genotoxicity in Salmonella typhimurium TA1535 harboring pSK1002 assessed as umu gene induction at 0.125 mg/ml in absence of Sprague-Dawley rat liver S9 fraction after by SOS/umu assay relative to control; assay type: toxicity, organism-based; conditions: salmonella enterica subsp. enterica serovar typhimurium, read-out: FC
Plasmodium falciparum = experiment: Antiplasmodial activity against chloroquine-sensitive Plasmodium falciparum 3D7 by [3H]-hypoxanthine incorporation assay; assay type: functional, organism-based
Summary of the method: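 Blood-stage P. falciparum 3D7 and FCR-3 were tested by a modified [3H]-hypoxanthine incorporation assay. Chloroquine was the reference in all runs.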

[25] = Genotoxicity in Salmonella typhimurium TA1535 harboring pSK1002 assessed as umu gene induction at 0.001 mg/ml in presence of Sprague-Dawley rat liver S9 fraction after by SOS/umu assay relative to control; assay type: toxicity, organism-based; conditions: salmonella enterica subsp. enterica serovar typhimurium, read-out: FC
[26] = Selectivity index, ratio of CC50 for human HepG2A16 cells by MTT assay to IC50 for multidrug-resistant Plasmodium falciparum FCR-3; assay type: toxicity; conditions: for selectivity ratio: HepG2A16 cells, read-out: Ratio CC50/IC50
Summary of the method: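 HepG2-A16 human hepatoma cells were tested by MTT viability assay to give CC50. Blood-stage activity was measured against the multidrug-resistant P. falciparum FCR-3 strain by [3H]-hypoxanthine incorporation to give IC50. SI = CC50 HepG2 / FCR-3 IC50.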

[27] = Genotoxicity in Salmonella typhimurium TA1535 harboring pSK1002 assessed as survival at 0.004 mg/ml in presence of Sprague-Dawley rat liver S9 fraction after by SOS/umu assay relative to control; assay type: toxicity, organism-based; conditions: salmonella enterica subsp. enterica serovar typhimurium, read-out: Survival
[28] = Genotoxicity in Salmonella typhimurium TA1535 harboring pSK1002 assessed as umu gene induction at 0.001 mg/ml in absence of Sprague-Dawley rat liver S9 fraction after by SOS/umu assay relative to control; assay type: toxicity, organism-based; conditions: salmonella enterica subsp. enterica serovar typhimurium, read-out: FC

SMILES	viability at 0.008 mg/ml [1] [%]	viability at 0.004 mg/ml [2] [%]	viability at 0.125 mg/ml [3] [%]	viability at 0.125 mg/ml [4] [%]	viability at 0.063 mg/ml [5] [%]	viability at 0.031 mg/ml [6] [%]	fold induction at 0.004 mg/ml [7]	viability at 0.008 mg/ml [8] [%]	viability at 0.031 mg/ml [9] [%]	fold induction at 0.004 mg/ml [10]	fold induction at 0.016 mg/ml [11]	viability at 0.001 mg/ml [12] [%]	fold induction at 0.063 mg/ml [13]	fold induction at 0.008 mg/ml [14]	viability at 0.016 mg/ml [15] [%]	fold induction at 0.031 mg/ml [16]	fold induction at 0.016 mg/ml [17]	viability at 0.016 mg/ml [18] [%]	viability at 0.063 mg/ml [19] [%]	fold induction at 0.031 mg/ml [20]	other results
OC(CCN1CCN(C(c2ccccc2)c2ccccc2)CC1)c1ccc(F)c(F)c1 (stereo not given)	105	102	24.1	117	28	20.7	1	101	103	0.9	0.8	98.5	4	1.2	94.9	0.8	2	36.7	112	1.9	CC50 ([21]; HepG2A16 cells): 54.3 µM; fold induction at 0.125 mg/ml [22]: 0.7; fold induction at 0.063 mg/ml [23]: 0.8; fold induction at 0.125 mg/ml [24]: 1.4; IC50 (Plasmodium falciparum; Plasmodium falciparum, 3D7): 0.38 µM; fold induction at 0.001 mg/ml [25]: 0.6; selectivity ratio [26]: 147; viability at 0.004 mg/ml [27]: 87.6%; fold induction at 0.001 mg/ml [28]: 0.6
N#Cc1ccc(C(O)CCN2CC=C(c3ccc(F)cc3)CC2)cc1 (stereo not given)	89.4	94.7	87.9	108	82.3	77.3	0.9	108	130	0.8	0.9	104	1.2	1.1	126	0.8	1.1	85.1	101	1.2	CC50 ([21]; HepG2A16 cells): 82.4 µM; fold induction at 0.125 mg/ml [22]: 1; fold induction at 0.063 mg/ml [23]: 1.1; fold induction at 0.125 mg/ml [24]: 1.1; IC50 (Plasmodium falciparum; Plasmodium falciparum, 3D7): 8.48 µM; fold induction at 0.001 mg/ml [25]: 1.1; selectivity ratio [26]: 62; viability at 0.004 mg/ml [27]: 122%; fold induction at 0.001 mg/ml [28]: 0.9
COc1ccccc1C1=CCN(CCC(O)c2ccc(F)c3ccccc23)CC1 (stereo not given)	76.4	76.7	114	79.1	90.7	47.2	0.9	96.9	124	0.8	0.8	106	0.5	0.8	84	0.5	1.2	50.6	76	1.3	CC50 ([21]; HepG2A16 cells): 17.7 µM; fold induction at 0.125 mg/ml [22]: 0.7; fold induction at 0.063 mg/ml [23]: 0.6; fold induction at 0.125 mg/ml [24]: 0.4; IC50 (Plasmodium falciparum; Plasmodium falciparum, 3D7): 0.1 µM; fold induction at 0.001 mg/ml [25]: 0.8; selectivity ratio [26]: 14; viability at 0.004 mg/ml [27]: 91.1%; fold induction at 0.001 mg/ml [28]: 0.9
OC(CCN1CCN(c2ccccc2C(F)(F)F)CC1)c1ccc(F)c2ccccc12 (stereo in doubt; 55)	68.7	52.1	167	100	138	127	1.1	121	101	0.5	1.1	106	0.2	0.9	73.9	0.7	0.6	94.7	90.8	0.4	CC50 [21]: 27.5 µM; fold induction at 0.125 mg/ml [22]: 0.7; fold induction at 0.063 mg/ml [23]: 0.8; fold induction at 0.125 mg/ml [24]: 0.3; IC50 (Plasmodium falciparum): 0.16 µM; fold induction at 0.001 mg/ml [25]: 0.3; Ratio CC50/IC50 [26]: 183; viability at 0.004 mg/ml [27]: 108%; fold induction at 0.001 mg/ml [28]: 0.7
N#Cc1ccc(N2CCC(NCCC(O)c3ccc(F)c4ccccc34)CC2)c(C(F)(F)F)c1 (stereo in doubt; 72)	32.9	33.3	62.4	91	54.7	30.2	0.9	52.9	35	0.7	0.6	121	0.3	0.8	36.3	0.6	0.8	28.3	85.2	0.7	CC50 [21]: 6.22 µM; fold induction at 0.125 mg/ml [22]: 0.2; fold induction at 0.063 mg/ml [23]: 0.2; fold induction at 0.125 mg/ml [24]: 0.2; IC50 (Plasmodium falciparum): 0.13 µM; fold induction at 0.001 mg/ml [25]: 0.8; Ratio CC50/IC50 [26]: 78; viability at 0.004 mg/ml [27]: 136%; fold induction at 0.001 mg/ml [28]: 1
